Data: ChEMBL document CHEMBL4396874, “Consideration of Binding Kinetics in the Design of Stapled Peptide Mimics of the Disordered Proteins Eukaryotic Translation Initiation Factor 4E-Binding Protein 1 and Eukaryotic Translation Initiation Factor 4G” (J Med Chem, 2019)
Each block holds one molecule with its values, some of them ahead of it. Activity calls are given as the source filed them. The rule behind the calls is not given here. Bridge positions count the residues as written; N and C are the ends. Square brackets hold non-standard residues; d marks the D form. Peptide text beside a SMILES is read from it. S5 = C=CCCC[C@](C)(N)C(=O)O

How the values were obtained:
[1] = biological target: Eukaryotic translation initiation factor 4E/Eukaryotic translation initiation factor 4E-binding protein 1 (Homo sapiens, UniProt P06730); assay: Inhibition of Halo-tagged biotinylated human eIF4E expressed in Escherichia coli/Halo-tagged methyltetrazine-labelled human 4E-BP1 expressed in Escherichia coli protein-protein interaction incubated for 1 hr by catalytic enzyme-linked click chemistry assay
Sequence of Eukaryotic translation initiation factor 4E/Eukaryotic translation initiation factor 4E-binding protein 1 (P06730 whole entry): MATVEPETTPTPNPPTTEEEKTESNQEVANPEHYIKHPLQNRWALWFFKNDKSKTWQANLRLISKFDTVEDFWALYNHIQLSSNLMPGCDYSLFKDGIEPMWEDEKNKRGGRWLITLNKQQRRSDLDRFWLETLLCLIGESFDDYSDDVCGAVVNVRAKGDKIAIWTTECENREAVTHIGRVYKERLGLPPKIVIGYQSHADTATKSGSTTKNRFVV
Sequence of Eukaryotic translation initiation factor 4E/Eukaryotic translation initiation factor 4E-binding protein 1 (Q13541 whole entry, further chain): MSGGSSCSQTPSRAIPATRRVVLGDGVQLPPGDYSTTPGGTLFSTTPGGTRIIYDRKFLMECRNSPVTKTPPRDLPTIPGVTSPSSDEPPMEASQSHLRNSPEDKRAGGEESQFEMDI

MDA-MB-231 [2] = assay: Effect on total eIF4E level in human MDA-MB-231 cells at 5 uM after 6 hrs by Western blot analysis; format: ADME, cell-based; conditions: mda-mb-231, 6 h
Procedure, shortened: (§1)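 MDA-MB-231 cells in 10% FBS treated 6 h with water-dissolved peptides, lysed in RIPA with protease/phosphatase inhibitors, sonicated on ice, protein normalized by BCA, then western blotted (4–12% bis-Tris gel, PVDF, 5% milk block, primary overnight at 4 °C). Triplicate biological replicates.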

MDA-MB-231 [3] = assay: Effect on total 4E-BP1 level in human MDA-MB-231 cells at 5 uM after 6 hrs by Western blot analysis; format: ADME, cell-based; conditions: mda-mb-231, 6 h; procedure, shortened: as §1
MDA-MB-231 [4] = assay: Effect on total eIF4G level in human MDA-MB-231 cells at 5 uM after 6 hrs by Western blot analysis; format: ADME, cell-based; conditions: mda-mb-231, 6 h; procedure, shortened: as §1
MDA-MB-231 [5] = assay: Anti-proliferative activity against human MDA-MB-231 cells at 5 to 20 uM after 6 days by CellTiter-Glo assay; format: functional, cell-based
Procedure, shortened: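 MDA-MB-231 cells (RPMI-1640, 10% FBS, 2 mM glutamine) plated at 2000 cells/well; peptides added at varying concentrations in triplicate for 6 days. Medium then replaced with OptiMEM, cells lysed with CellTiter-Glo reagent, luminescence read within 1 h. Data normalized; triplicate biological replicates.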

[6] = biological target: Eukaryotic translation initiation factor 4E/Eukaryotic translation initiation factor 4E-binding protein 1 (Homo sapiens) (UniProt P06730+Q13541); assay: Inhibition of eIF4E/4E-BP1 interaction in human MDA-MB-231 cells incubated for 6 hr by m7GDP pull down assay; format: cell-based
Sequence of Eukaryotic translation initiation factor 4E/Eukaryotic translation initiation factor 4E-binding protein 1 (Homo sapiens) (P06730 2-217 limits assumed): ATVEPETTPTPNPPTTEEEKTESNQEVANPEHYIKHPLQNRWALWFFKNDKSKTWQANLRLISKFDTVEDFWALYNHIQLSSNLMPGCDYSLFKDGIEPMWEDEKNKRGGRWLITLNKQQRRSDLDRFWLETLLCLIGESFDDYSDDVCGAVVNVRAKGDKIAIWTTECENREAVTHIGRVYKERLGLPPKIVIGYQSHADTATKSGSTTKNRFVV
Sequence of Eukaryotic translation initiation factor 4E/Eukaryotic translation initiation factor 4E-binding protein 1 (Homo sapiens) (Q13541 2-118 partner limits assumed): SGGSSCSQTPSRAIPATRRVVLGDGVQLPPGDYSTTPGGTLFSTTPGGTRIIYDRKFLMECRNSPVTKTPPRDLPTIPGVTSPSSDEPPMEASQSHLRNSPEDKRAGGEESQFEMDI

[7] = biological target: EIF4E/EIF4G1 (Homo sapiens) (UniProt P06730+Q04637); assay: Inhibition of eIF4E/eIF4G interaction in human MDA-MB-231 cells incubated for 6 hr by m7GDP pull down assay; format: cell-based
MDA-MB-231 [8] = assay: Induction of cell lysis in human MDA-MB-231 cells assessed as LDH leakage at 15 uM after 24 hrs by LDH cytotoxicity assay; conditions: mda-mb-231, 24 h
[9] = biological target: T1, Eukaryotic translation initiation factor 4E (Homo sapiens, UniProt P06730); assay: Binding affinity to N-terminal 10His-tagged m7GDP-bound recombinant human eIF4E expressed in Escherichia coli BL21 (DE3) cells assessed as association constant at 12.5 to 200 nM at 10 to 25 degreeC by surface plasmon resonance analysis
T1 sequence (P06730 whole entry): as the sequence (P06730 whole entry) above

[10] = biological target: T1, Eukaryotic translation initiation factor 4E; assay: Binding affinity to N-terminal 10His-tagged m7GDP-bound recombinant human eIF4E expressed in Escherichia coli BL21 (DE3) cells assessed as dissociation constant at 10 to 25 degreeC by surface plasmon resonance analysis relative to control
Procedure, shortened: (§2)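 Peptides injected at 50 μL/min, 10 concentrations (188 nM to 4.0 μM) in duplicate, random order. Chip stripped with EDTA and reloaded between cycles.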

[11] = biological target: T1, Eukaryotic translation initiation factor 4E; assay: Binding affinity to N-terminal 10His-tagged m7GDP-bound recombinant human eIF4E expressed in Escherichia coli BL21 (DE3) cells assessed as binding constant at 10 to 25 degreeC by surface plasmon resonance analysis
[12] = biological target: T1, Eukaryotic translation initiation factor 4E; assay: Binding affinity to N-terminal 10His-tagged m7GDP-bound recombinant human eIF4E expressed in Escherichia coli BL21 (DE3) cells assessed as binding constant at 25 degreeC by surface plasmon resonance analysis
Procedure, shortened: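 m7GDP-bound His10-eIF4E captured to ~600 RU on a Ni-activated HisCap chip. EDTA regeneration between cycles. Kd from global 1:1 fit; triplicate experiments.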

[13] = biological target: T1, Eukaryotic translation initiation factor 4E; assay: Binding affinity to N-terminal 10His-tagged m7GDP-bound recombinant human eIF4E expressed in Escherichia coli BL21 (DE3) cells assessed as binding constant at 25 degreeC in presence of 1000 mM of NaCl by surface plasmon resonance analysis; procedure, shortened: as §2
[14] = biological target: T1, Eukaryotic translation initiation factor 4E; assay: Binding affinity to N-terminal 10His-tagged m7GDP-bound recombinant human eIF4E expressed in Escherichia coli BL21 (DE3) cells assessed as association rate constant at 25 degreeC by surface plasmon resonance analysis
[15] = biological target: T1, Eukaryotic translation initiation factor 4E; assay: Binding affinity to N-terminal 10His-tagged m7GDP-bound recombinant human eIF4E expressed in Escherichia coli BL21 (DE3) cells assessed as dissociation rate constant at 25 degreeC by surface plasmon resonance analysis
[16] = biological target: T1, Eukaryotic translation initiation factor 4E; assay: Binding affinity to N-terminal 10His-tagged m7GDP-bound recombinant human eIF4E expressed in Escherichia coli BL21 (DE3) cells assessed as dissociation constant at 25 degreeC in presence 225 to 1000 mM of NaCl by surface plasmon resonance analysis
[17] = biological target: T1, Eukaryotic translation initiation factor 4E

- IC50 [1]: 137 to 195 nM
Molecule: CC(=O)N[C@@H](CCCCN)C(=O)N[C@@H](CCCCN)C(=O)N[C@@H](CCCNC(=N)N)C(=O)N[C@@H](Cc1ccc(O)cc1)C(=O)N[C@@H](CC(=O)O)C(=O)N[C@@H](CCCNC(=N)N)C(=O)N[C@@H](CCC(=O)O)C(=O)N[C@@H](Cc1ccccc1)C(=O)N[C@@H](CC(C)C)C(=O)N[C@@H](CC(C)C)C(=O)NCC(=O)N[C@@H](Cc1ccccc1)C(=O)N[C@@H](CCC(N)=O)C(=O)N[C@@H](Cc1ccccc1)C(N)=O

- IC50 [1]: 4500 to 7300 nM
Molecule: CC(=O)N[C@@H](CCCCN)C(=O)N[C@@H](CCCCN)C(=O)N[C@@H](CCCNC(=N)N)C(=O)N[C@@H](Cc1ccc(O)cc1)C(=O)N[C@@H](CC(=O)O)C(=O)N[C@@H](CCCNC(=N)N)C(=O)N[C@@]1(C)CCC/C=C\CCC[C@@](C)(C(=O)N[C@@H](Cc2ccccc2)C(=O)N[C@@H](CCC(N)=O)C(=O)N[C@@H](Cc2ccccc2)C(N)=O)NC(=O)[C@H](CC(C)C)NC(=O)[C@H](CC(C)C)NC(=O)[C@H](Cc2ccccc2)NC1=O (Ac-KKRYDR[S5]FLL[S5]FQF-NH2; staple (Z) 7-11)

- IC50 [1]: 3.1 to 6.7 nM
Molecule: CC[C@H](C)[C@H](NC(=O)[C@H](CCCNC(=N)N)NC(=O)[C@@H](NC(=O)CNC(C)=O)[C@@H](C)O)C(=O)N[C@H](C(=O)N[C@@H](Cc1ccc(O)cc1)C(=O)N[C@@H](CC(=O)O)C(=O)N[C@@H](CCCNC(=N)N)C(=O)N[C@@]1(C)CCC/C=C\CCC[C@@](C)(C(=O)N[C@@H](CS)C(=O)N[C@@H](CCCNC(=N)N)C(=O)N[C@@H](CC(N)=O)C(N)=O)NC(=O)[C@H](CCSC)NC(=O)[C@H](CC(C)C)NC(=O)[C@H](Cc2ccccc2)NC1=O)[C@@H](C)CC
- Activity (MDA-MB-231 [2]): Non-Toxic
- Activity (MDA-MB-231 [3]): Non-Toxic
- Activity (MDA-MB-231 [4]): Non-Toxic
- Activity (MDA-MB-231 [5]): Active

- IC50 [1]: 16.6 to 31 nM
- inhibition [6]: Dose-dependent effect
- inhibition [7]: Dose-dependent effect
Molecule: CC(=O)N[C@@H](CCCCN)C(=O)N[C@@H](CCCCN)C(=O)N[C@@H](CCCNC(=N)N)C(=O)N[C@@H](Cc1ccc(O)cc1)C(=O)N[C@@H](CO)C(=O)N[C@@H](CCCNC(=N)N)C(=O)N[C@@]1(C)CCC/C=C\CCC[C@@](C)(C(=O)N[C@@H](CC(C)C)C(N)=O)NC(=O)[C@H](CC(C)C)NC(=O)[C@H](CC(C)C)NC(=O)[C@H](CCC(N)=O)NC1=O
- Activity (MDA-MB-231 [2]): Non-Toxic
- Activity (MDA-MB-231 [3]): Non-Toxic
- Activity (MDA-MB-231 [4]): Non-Toxic
- Activity (MDA-MB-231 [5]): Active
- Activity (MDA-MB-231 [8]): Non-Toxic

Molecule: CC[C@H](C)[C@H](NC(=O)[C@H](CCCNC(=N)N)NC(=O)[C@@H](NC(=O)CNC(C)=O)[C@@H](C)O)C(=O)N[C@H](C(=O)N[C@@H](Cc1ccc(O)cc1)C(=O)N[C@@H](CC(=O)O)C(=O)N[C@@H](CCCNC(=N)N)C(=O)N[C@@]1(C)CCC/C=C\CCC[C@@](C)(C(=O)N[C@@H](CS)C(=O)N[C@@H](CCCNC(=N)N)C(=O)N[C@@H](CC(N)=O)C(N)=O)NC(=O)[C@H](C)NC(=O)[C@H](C)NC(=O)[C@H](Cc2ccccc2)NC1=O)[C@@H](C)CC
- Activity (MDA-MB-231 [5]): inactive

- Ka [9]: inactive
- fold change (FC) [10]: 3.9 to 5.5
- K [11]: Active
- K [12]: 62 nM
- IC50 [1]: 384 to 633 nM
- K [13]: 14 to 62 nM
- kon [14]: 2 ×10⁶ /M/s
- koff [15]: 123 ×10⁻³ /s
Molecule: Ac-KKRYSREQLLGL-NH2

- fold change (FC) [10]: 3.9 to 5.5
- Kd [16]: Not Active
- K [13]: Active
- Ka [17]: inactive
Molecule: CC[C@H](C)[C@H](NC(=O)[C@@H](NC(=O)[C@@H](N)CCCNC(=N)N)[C@@H](C)CC)C(=O)N[C@@H](Cc1ccc(O)cc1)C(=O)N[C@@H](CC(=O)O)C(=O)N[C@@H](CCCNC(=N)N)C(=O)N[C@@H](CCCCN)C(=O)N[C@@H](Cc1ccccc1)C(=O)N[C@@H](CC(C)C)C(=O)N[C@@H](CCSC)C(=O)N[C@@H](CCC(=O)O)C(=O)N[C@@H](CS)C(=O)N[C@@H](CCCNC(=N)N)C(=O)N[C@@H](CC(N)=O)C(N)=O

- fold change (FC) [10]: 3.9 to 5.5
- kon [14]: 2 ×10⁶ /M/s
Molecule: H-KKRYDRKFLMECRN-NH2
